Laboratory results published in ChEMBL document CHEMBL1122792, “Synthesis and biological evaluation of radiolabeled beta-ruthenocenylalanine” (J Med Chem, 1984).

Experiments:
Mus musculus [1] = test: Distribution of Radioactivity in kidneys of CD-1 Mice by intravenous administration of compound after 1 hr expressed as dose/gram; format: ADME, organism-based, Kidney; settings: in vivo
Summary of the method: (§1)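 Female CD-1 mice, 7 1/2 weeks old (25-29 g), fed and watered ad libitum. Agent given in physiological saline, pH adjusted to 7.4 and filtered, by lateral tail vein injection under ether anesthesia. Tissues collected at 5 min, 1 h, 4 h and 1 day. Injectate samples counted as standard; results as mean % injected dose/g with range.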

Mus musculus [2] = test: Distribution of Radioactivity in kidneys of CD-1 Mice by intravenous administration of compound after 4 hr expressed as dose/gram; format: ADME, organism-based, Kidney; settings: in vivo; summary of the method: as §1
Mus musculus [3] = test: Distribution of Radioactivity in kidneys of CD-1 Mice by intravenous administration of compound after 5 minutes expressed as dose/gram; format: ADME, organism-based, Kidney; settings: in vivo; summary of the method: as §1
Mus musculus [4] = test: Distribution of Radioactivity in liver of CD-1 Mice […] by intravenous administration of compound after 5 minutes expressed as dose/gram; format: ADME, organism-based; settings: in vivo; summary of the method: as §1
Mus musculus [5] = test: Distribution of Radioactivity in liver of CD-1 Mice by intravenous administration of compound after 1 day expressed as dose/gram; format: ADME, organism-based; settings: in vivo, 24 h; summary of the method: as §1
Mus musculus [6] = test: Distribution of Radioactivity in liver of CD-1 Mice by intravenous administration of compound after 1 hr expressed as dose/gram; format: ADME, organism-based; settings: in vivo; summary of the method: as §1
Mus musculus [7] = test: Distribution of Radioactivity in liver of CD-1 Mice by intravenous administration of compound after 4 hour expressed as dose/gram; format: ADME, organism-based; settings: in vivo; summary of the method: as §1
Mus musculus [8] = test: Distribution of Radioactivity in lungs of CD-1 Mice by intravenous administration of compound after 1 day expressed as dose/gram; format: ADME, organism-based, Lung; settings: in vivo, 24 h; summary of the method: as §1
Mus musculus [9] = test: Distribution of Radioactivity in lungs of CD-1 Mice by intravenous administration of compound after 1 hr expressed as dose/gram; format: ADME, organism-based, Lung; settings: in vivo; summary of the method: as §1
Mus musculus [10] = test: Distribution of Radioactivity in lungs of CD-1 Mice by intravenous administration of compound after 4 hour expressed as dose/gram; format: ADME, organism-based, Lung; settings: in vivo; summary of the method: as §1
Mus musculus [11] = test: Distribution of Radioactivity in lungs of CD-1 Mice by intravenous administration of compound after 5 minutes expressed as dose/gram; format: ADME, organism-based, Lung; settings: in vivo; summary of the method: as §1
Mus musculus [12] = test: Distribution of Radioactivity in pancreas of CD-1 Mice by intravenous administration of compound after 1 day expressed as dose/gram; format: ADME, organism-based; settings: in vivo, 24 h; summary of the method: as §1
Mus musculus [13] = test: Distribution of Radioactivity in pancreas of CD-1 Mice by intravenous administration of compound after 1 hr expressed as dose/gram; format: ADME, organism-based; settings: in vivo; summary of the method: as §1
Mus musculus [14] = test: Distribution of Radioactivity in pancreas of CD-1 Mice by intravenous administration of compound after 4 hr expressed as dose/gram; format: ADME, organism-based; settings: in vivo; summary of the method: as §1
Mus musculus [15] = test: Distribution of Radioactivity in pancreas of CD-1 Mice by intravenous administration of compound after 5 minutes expressed as dose/gram; format: ADME, organism-based; settings: in vivo; summary of the method: as §1
Mus musculus [16] = test: Distribution of Radioactivity in small intestine of CD-1 Mice by intravenous administration of compound after 1 day expressed as dose/gram; format: ADME, organism-based; settings: in vivo, 24 h; summary of the method: as §1
Mus musculus [17] = test: Distribution of Radioactivity in small intestine of CD-1 Mice by intravenous administration of compound after 1 hr expressed as dose/gram; format: ADME, organism-based; settings: in vivo; summary of the method: as §1
Mus musculus [18] = test: Distribution of Radioactivity in small intestine of CD-1 Mice by intravenous administration of compound after 4 hr expressed as dose/gram; format: ADME, organism-based; settings: in vivo
Summary of the method: (§2)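 Female CD-1 mice, 7 1/2 weeks old (25-29 g), fed and watered ad libitum. Radiotracer in physiological saline, pH 7.4, filtered, injected via lateral tail vein under ether anesthesia. Tissues taken at 5 min, 1 h, 4 h or 1 day. Percent injected dose per gram calculated against assayed samples of the injected solution; mean with range reported.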

Mus musculus [19] = test: Distribution of Radioactivity in small intestine of CD-1 Mice by intravenous administration of compound after 5 minutes expressed as dose/gram; format: ADME, organism-based; settings: in vivo; summary of the method: as §2
Mus musculus [20] = test: Distribution of Radioactivity in stomach of CD-1 Mice by intravenous administration of compound after 1 hr expressed as dose/gram; format: ADME, organism-based; settings: in vivo; summary of the method: as §2
Mus musculus [21] = test: Distribution of Radioactivity in stomach of CD-1 Mice by intravenous administration of compound after 4 hr expressed as dose/gram; format: ADME, organism-based; settings: in vivo; summary of the method: as §2
Mus musculus [22] = test: Distribution of Radioactivity in stomach of CD-1 Mice by intravenous administration of compound after 5 minutes expressed as dose/gram; format: ADME, organism-based; settings: in vivo; summary of the method: as §2
Mus musculus [23] = test: Distribution of Radioactivity in thymus of CD-1 Mice by intravenous administration of compound after 1 day expressed as dose/gram; format: ADME, organism-based; settings: in vivo, 24 h; summary of the method: as §2
Mus musculus [24] = test: Distribution of Radioactivity in thymus of CD-1 Mice by intravenous administration of compound after 1 hr expressed as dose/gram; format: ADME, organism-based; settings: in vivo; summary of the method: as §2
Mus musculus [25] = test: Distribution of Radioactivity in thymus of CD-1 Mice by intravenous administration of compound after 4 hr expressed as dose/gram; format: ADME, organism-based; settings: in vivo; summary of the method: as §2
Mus musculus [26] = test: Distribution of Radioactivity in thymus of CD-1 Mice by intravenous administration of compound after 5 minutes expressed as dose/gram; format: ADME, organism-based; settings: in vivo; summary of the method: as §2
Mus musculus [27] = test: Distribution of Radioactivity in spleen of CD-1 Mice by intravenous administration of compound after 1 day expressed as dose/gram; format: ADME, organism-based; settings: in vivo, 24 h; summary of the method: as §2
Mus musculus [28] = test: Distribution of Radioactivity in spleen of CD-1 Mice by intravenous administration of compound after 1 hr expressed as dose/gram; format: ADME, organism-based; settings: in vivo; summary of the method: as §2
Mus musculus [29] = test: Distribution of Radioactivity in spleen of CD-1 Mice by intravenous administration of compound after 4 hr expressed as dose/gram; format: ADME, organism-based; settings: in vivo; summary of the method: as §2
Mus musculus [30] = test: Distribution of Radioactivity in spleen of CD-1 Mice by intravenous administration of compound after 5 minutes expressed as dose/gram; format: ADME, organism-based; settings: in vivo; summary of the method: as §2
Mus musculus [31] = test: Distribution of Radioactivity in stomach of CD-1 Mice by intravenous administration of compound after 1 day expressed as dose/gram; format: ADME, organism-based; settings: in vivo, 24 h; summary of the method: as §2
Mus musculus [32] = test: Distribution of Radioactivity in adrenals of CD-1 Mice by intravenous administration of compound after 1 day expressed as dose/gram; format: ADME, organism-based, Adrenal gland; settings: in vivo, 24 h; summary of the method: as §1
Mus musculus [33] = test: Distribution of Radioactivity in adrenals of CD-1 Mice by intravenous administration of compound after 1 hr expressed as dose/gram; format: ADME, organism-based, Adrenal gland; settings: in vivo; summary of the method: as §1
Mus musculus [34] = test: Distribution of Radioactivity in adrenals of CD-1 Mice by intravenous administration of compound after 4 hr expressed as dose/gram; format: ADME, organism-based, Adrenal gland; settings: in vivo; summary of the method: as §1
Mus musculus [35] = test: Distribution of Radioactivity in adrenals of CD-1 Mice by intravenous administration of compound after 5 minutes expressed as dose/gram; format: ADME, organism-based, Adrenal gland; settings: in vivo; summary of the method: as §1
Mus musculus [36] = test: Distribution of Radioactivity in blood of CD-1 Mice by intravenous administration of compound after 1 day expressed as dose/gram; format: ADME, organism-based; settings: in vivo, 24 h; summary of the method: as §1
Mus musculus [37] = test: Distribution of Radioactivity in blood of CD-1 Mice by intravenous administration of compound after 1 hr expressed as dose/gram; format: ADME, organism-based; settings: in vivo; summary of the method: as §1
Mus musculus [38] = test: Distribution of Radioactivity in blood of CD-1 Mice by intravenous administration of compound after 4 hour expressed as dose/gram; format: ADME, organism-based; settings: in vivo; summary of the method: as §1
Mus musculus [39] = test: Distribution of Radioactivity in blood of CD-1 Mice by intravenous administration of compound after 5 minutes expressed as dose/gram; format: ADME, organism-based; settings: in vivo; summary of the method: as §1
Mus musculus [40] = test: Distribution of Radioactivity in kidneys of CD-1 Mice by intravenous administration of compound after 1 day expressed as dose/gram; format: ADME, organism-based, Kidney; settings: in vivo, 24 h; summary of the method: as §1

Injected (Mus musculus [1]): 4.59% | Injected (Mus musculus [2]): 1.321% | Injected (Mus musculus [3]): 15.745% | Injected (Mus musculus [4]): 7.75% | Injected (Mus musculus [5]): 0.508% | Injected (Mus musculus [6]): 1.784% | Injected (Mus musculus [7]): 1.01% | Injected (Mus musculus [8]): 0.252% | Injected (Mus musculus [9]): 1.015% | Injected (Mus musculus [10]): 0.47% | Injected (Mus musculus [11]): 3.603% | Injected (Mus musculus [12]): 0.067% | Injected (Mus musculus [13]): 0.247% | Injected (Mus musculus [14]): 0.16% | Injected (Mus musculus [15]): 1.749% | Injected (Mus musculus [16]): 0.059% | Injected (Mus musculus [17]): 2.641% | Injected (Mus musculus [18]): 0.367% | Injected (Mus musculus [19]): 1.739% | Injected (Mus musculus [20]): 0.326% | Injected (Mus musculus [21]): 0.166% | Injected (Mus musculus [22]): 0.987% | Injected (Mus musculus [23]): 0.138% | Injected (Mus musculus [24]): 0.35% | Injected (Mus musculus [25]): 0.195% | Injected (Mus musculus [26]): 2.579% | Injected (Mus musculus [27]): 0.189% | Injected (Mus musculus [28]): 0.384% | Injected (Mus musculus [29]): 0.206% | Injected (Mus musculus [30]): 1.348% | Injected (Mus musculus [31]): 0.032% | Injected (Mus musculus [32]): 0.556% | Injected (Mus musculus [33]): 1.054% | Injected (Mus musculus [34]): 0.786% | Injected (Mus musculus [35]): 6.85% | Injected (Mus musculus [36]): 0.086% | Injected (Mus musculus [37]): 1.039% | Injected (Mus musculus [38]): 0.22% | Injected (Mus musculus [39]): 6.768% | Injected (Mus musculus [40]): 0.871%
Substance: beta-[103,106Ru]Ruthenocenylalanine
